# RanGTP-Imp inh – disruptors of Ran-importin-beta complex formation – biochemical, FRET, CFP-Ran, YFP-importin-beta, homogeneous, primary screen; 300,000 tested, 1.1% active; cell-free CFP-Ran/YFP-importin-beta FRET ratio; AID 2216; inhibition, % (no concentration beside the values);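 active = more than half of the replicate wells show a fall in the fluorescence ratio signal beyond about 16%, limit read from the data, passing the limit was not always enough; inconclusive = exactly half of the replicate wells pass the set limit; inactive = fewer than half of replicates pass the limit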;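 also: 0% = DMSO wells and 100% = Ran loaded with GDP instead of GTP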
# Runt-SMMHC FRET – inhibitors of human RUNX1 Runt domain binding to CBFb-SMMHC; Cerulean-Runt/Venus-CBFb-SMMHC FRET ratio 530/480, 1 h; inhibition, % at 20 µM; 220,000 tested, 0.74% active; AID 1434;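 active = mean inhibition across duplicate retests at 20 µM reaching about 50%, limit read from the data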;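 also: 0% = DMSO wells and 100% = wells with excess untagged CBFb-SMMHC; inhibitors lower the FRET ratio by blocking Runt binding to CBFb-SMMHC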
# Hck Nef HTS – human Hck-Nef kinase inhibition | Recombinant Hck-YEEI plus Nef, Z-Lyte FRET kinase assay | inhibition, % at 20 µM | AID 463187 | P08631 | 220,000 tested, 0.68% active;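 active = Hck-Nef kinase inhibition above about 50%, limit read from the data; inactive = inhibition below that limit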;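 also: 0% = DMSO with Hck plus Nef and 100% = Hck alone without Nef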
# Target sequence (P08631 whole entry, looked up): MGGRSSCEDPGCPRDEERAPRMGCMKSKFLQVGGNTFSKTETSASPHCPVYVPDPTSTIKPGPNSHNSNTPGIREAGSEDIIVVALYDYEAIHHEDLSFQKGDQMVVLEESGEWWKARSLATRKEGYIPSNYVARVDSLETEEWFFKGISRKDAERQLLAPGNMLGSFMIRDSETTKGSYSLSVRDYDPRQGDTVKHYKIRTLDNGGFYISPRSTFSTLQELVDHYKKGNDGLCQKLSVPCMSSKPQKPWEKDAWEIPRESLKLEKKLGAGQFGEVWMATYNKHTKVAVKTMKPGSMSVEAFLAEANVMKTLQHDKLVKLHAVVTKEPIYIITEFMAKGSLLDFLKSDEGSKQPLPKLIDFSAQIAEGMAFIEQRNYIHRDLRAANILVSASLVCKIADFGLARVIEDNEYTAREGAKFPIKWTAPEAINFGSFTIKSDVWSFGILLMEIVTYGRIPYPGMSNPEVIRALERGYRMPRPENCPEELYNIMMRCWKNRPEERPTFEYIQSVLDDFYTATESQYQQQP
# Runt-CBFb FRET – inhibitors of human RUNX1 Runt domain binding to CBFb | Q01196+Q13951 | Cerulean-Runt/Venus-CBFb FRET ratio 530/480, 1 h | inhibition, % at 20 µM | 220,000 tested, 0.46% active;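 active = inhibition over about 50% at 20 µM in the single-dose screen, limit read from the data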;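 also: 0% = DMSO wells and 100% = excess unlabeled CBFb competitor control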
#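 System: Cerulean-labeled Runt domain protein | Quantity: 100 nM of each labeled protein | Schedule: 1 h compound exposure, room temperature | Detection: Fluorescence energy transfer, 422 nm excitation, 530/480 nm emission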
# CaV13 FRET inh – Disruptors of the CACNA1D IQ motif to Ca2+-dependent inactivation inhibitor domain association, primary screening, Förster resonance energy transfer in intact living …; HEK cells, CFP/YFP FRET ICDI-IQ, plate reader, 10 min; percent FRET-ratio fall versus neutral wells; inhibition, % at 12.3 µM; 340,000 tested, 0.098% active;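 active = mean replicate inhibition of at least 30% and at least 1% of replicates passing that level; inconclusive = only one of the two criteria is met; inactive = neither criterion is met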;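 also: 0% = median of the neutral control wells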
# Active calls of the source: *; ? = inconclusive; nt = no result given; + = active, no number. Most compounds without a hit are left out; they make up all but 1.5% or so of the library.
SMILES,RanGTP-Imp inh,Runt-SMMHC FRET,Hck Nef HTS,Runt-CBFb FRET,CaV13 FRET inh
CCN1CCN(S(=O)(=O)c2ccc(C(=O)Nc3sc4c(c3C(N)=O)CCN(CC)C4)cc2)CC1,58*,nt,nt,nt,-6
CCOC(=O)Cn1nc(C)n(-c2ccc(F)cc2)c1=O,2,-1,2,2,4
N#Cc1ccc(Oc2cccc3cccnc23)c([N+](=O)[O-])c1,35*,nt,nt,nt,-3
COc1cc(C2NC(=O)NC(C)=C2C(=O)OCc2ccc(C)cc2)cc(OC)c1OC (centres undefined),29*,nt,nt,nt,-20
Cc1ccc(S(=O)(=O)C(C#N)c2nc3ccccc3nc2N2CC(C)OC(C)C2)cc1C (centres undefined),3,65,4,10,-6
CN1CC2(Cc3c1ccc1ccccc31)C(=O)OC(C)(C)OC2=O,-1,113*,19,29,-4
CC1CN(S(=O)(=O)c2ccc(C(=O)Nc3sc4c(c3C(N)=O)CCN(C)C4)cc2)CC(C)O1 (centres undefined),nt,5,-3,0,nt
CCCCN(CCCNC(=O)C1CCN(S(=O)(=O)CC)CC1)c1ccccc1,22*,7,0,2,-2
COc1ccc(Cn2c(C)nc3c(c2=O)c2nc4ccccc4nc2n3Cc2ccco2)cc1,nt,nt,nt,nt,-14
CCOc1ccc(-c2csc(NC(=O)CSC3=NC(=O)CN3C(C)=O)n2)c2ccccc12,?,0,1,-6,-5
Cc1ccc(S(=O)(=O)c2ccc(Cl)cc2)cc1S(=O)(=O)NC(C)C(=O)O (centres undefined),3,4,3,0,-19
N#Cc1c(Nc2ccccc2)c(/C=N/N=C/c2ccccc2)c[nH]c1=O,6,1,2,1,-5
Cc1[nH]c2ccccc2c1/C=C/C(=O)c1ccccc1,41*,-36,2,-31,-13
O=C(CCC(=O)N1CCN(c2ccc(C(F)(F)F)cn2)CC1)c1cccs1,nt,nt,nt,nt,-15
Cc1ccccc1-n1c(=O)c(C#N)cc2c(=O)n3ccccc3nc21,128*,59*,+,19,9
CCC(=O)Nc1nc(-c2ccc3c(c2)OCCO3)cs1,7,-1,3,-1,-6
Cc1ccccc1-n1c(=O)cc(N2CCc3ccccc3C2)[nH]c1=O,53*,76*,-3,37,-7
CC(=O)c1cc2ccc(O)cc2oc1=O,148*,81*,+,10,33*
Cc1cccn2c(=O)c3cc(C(=O)NCCN4CCOCC4)c(=N)n(CCN4CCOCC4)c3nc12,128*,nt,nt,nt,13
O=C(CC1S/C(=N/N=C/c2ccco2)NC1=O)Nc1ccccc1 (centres undefined),139*,17,-1,2,-2
Cn1c(CNC(=O)CNS(=O)(=O)c2ccc(F)cc2F)cc(=O)n(C)c1=O,-1,nt,nt,nt,-4
CCCCCNc1nc2sc3c(c2c(=O)n1-c1cccc(Cl)c1)CCN(C)C3,44*,103*,6,44,-3
O=c1c2ccccc2[nH]c2ccc(O)cc12,166*,nt,nt,nt,4
COc1cc(C(=O)C(=O)N2CCN(c3ccccc3)CC2)cc(OC)c1OC,nt,nt,nt,nt,-6
CCn1cc(C2C3=C(CC(C)(C)CC3=O)N(c3ccc(C)cc3)C3=C2C(=O)CC(C)(C)C3)c(C)n1,nt,nt,nt,nt,-2
SMILES,RanGTP-Imp inh,Runt-SMMHC FRET,Hck Nef HTS,Runt-CBFb FRET,CaV13 FRET inh
N=C1/C(=C\c2ccc(-c3cc(Cl)cc(Cl)c3)o2)C(=O)N=C2SC=C(c3ccccc3)N12,4,-27,5,-6,-3
CCOC(=O)[C@H]1[C@H]2COc3ccc(OC)cc3[C@@H]2N2C(=O)CN(Cc3ccc(OC)cc3)C(=O)[C@@]12C,nt,nt,nt,nt,-11
COC(=O)c1cc2c(-c3ccccc3)c(C)c3ccccn3c-2c1C(=O)OC,27*,9,6,9,nt
COCCn1c(SC(C)C(=O)NCC2CCCO2)nc2sc3c(c2c1=O)CCC3 (centres undefined),1,nt,nt,nt,-6
O=C(Nc1cccc2cccnc12)c1ccccc1Br,3,nt,nt,nt,-4
CCc1ccc(N(C(=O)CCC(=O)Nc2cc(C)on2)C(C(=O)NC(C)(C)C)c2ccc(OC)cc2)cc1 (centres undefined),1,nt,nt,nt,-4
CCc1nc2ccc(C(=O)Nc3cccc(OCC(=O)N(C)C)c3)cn2c1N(C)C(=O)c1cccc(OC)c1,nt,nt,nt,nt,-5
C=Cc1ccc(Cn2c(C)c(C(=O)NCc3cccc(C)c3)sc2=O)cc1,nt,nt,nt,nt,69*
Cc1cc(=O)n2c3ccccc3n(CC(O)CN3CCOCC3)c2c1C#N (centres undefined),130*,1,-7,-1,5
COc1ccc(C2=NN(c3ccc(C=O)cc3)C(c3ccccc3)C2)cc1 (centres undefined),31*,nt,nt,nt,nt
Cc1ccc2nc(NCCO)nc(-c3ccccc3)c2c1,29*,42,10,32,-5
CCc1nc2ccc(C(=O)N(C)CCN(C)C)cn2c1N(C)Cc1cc2ccccc2s1,nt,nt,nt,nt,-16
Cc1ccccc1Cn1cc(NC(=O)c2cc3nc(-c4ccco4)cc(C(F)(F)F)n3n2)cn1,30*,-86,4,-5,-5
Oc1ccc(N=C/C=C/c2ccc(Br)cc2)cc1-c1nc2ccccc2s1,38*,36,3,34,nt
OCCCc1nc2n(n1)C(c1ccccc1Cl)C=C(c1cccs1)N2 (centres undefined),34*,78*,-3,19,nt
Cc1ccc(-n2c3nc(=O)n(C)c(=O)c-3cc3ccccc32)cc1,86*,81*,28,10,-2
Cc1cc2cc(CN(Cc3ccc4c(c3)OCO4)C(=O)c3ccco3)c(=O)[nH]c2cc1C,4,3,6,7,nt
O=c1cc(N2CCc3ccccc3C2)[nH]c(=O)n1-c1ccccc1Cl,80*,27,1,16,-5
Cc1cc(OCC(=O)OC(C)C(=O)Nc2ccc(N3CCOCC3)cc2)ccc1Cl (centres undefined),nt,nt,nt,nt,-6
CCOC(=O)Cc1c(C)c2ccc(N(CC)CC)cc2oc1=O,130*,46,107*,10,6
O=C(CC(=O)c1ccccc1)c1ccccc1,nt,nt,nt,nt,-9
CCn1c(/C=C/c2c[nH]c3ccccc23)nc2ccccc2c1=O,12,0,9,-3,-104
O=C(NCC#CCOCc1ccccc1)c1ccccc1,-2,1,2,0,37*
CN(C)CCCn1c(N)c(C#N)c2nc3ccccc3nc21,61*,80*,29,9,-4
COc1ccccc1C(=O)NC(=S)NNC(=O)c1sc2ccccc2c1Cl,49*,-4,0,0,-4
SMILES,RanGTP-Imp inh,Runt-SMMHC FRET,Hck Nef HTS,Runt-CBFb FRET,CaV13 FRET inh
COc1ccc(/C=C2\SC(=S)N(CC(=O)OCC(=O)Nc3ccc([N+](=O)[O-])cc3OC)C2=O)cc1,nt,-55,24,-29,-1
CCN1C(=O)CSc2ccc(C(=O)NCc3ccco3)cc21,23*,7,-2,1,-8
Cc1ccc2nc3c(cc2c1)c(C)nn3-c1ccccc1,61*,nt,nt,nt,-14
COc1cc(OC)c2c(-c3ccccc3)cc(=O)oc2c1C(CCN1CCN(c2ccccc2)CC1)c1ccc(N(C)C)cc1 (centres undefined),0,-2,16,0,-7
Cc1cc(C)c2c(N)c(C(=O)Nc3ncc(C)s3)sc2n1,nt,95*,15,65*,3
CCN(CC)c1ccc2c(C)c(Cl)c(=O)oc2c1,108*,91*,+,20,+

# Screening data: PubChem BioAssay, several laboratories
